Columns and labels:
[1] = Toxicity in C57BL/6 mouse assessed as reversal of scopolamine-induced spontaneous alternation deficit at 3 mg/kg, sc incubated for 30 mins; format: organism-based; conditions: in vivo, 0.5 h
[2] = Volume of distribution in C57BL6 mouse at 0.3 to 3 mg/kg, iv; format: ADME, organism-based; conditions: in vivo, dose 0.3-3 mg/kg
Summary of the method: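 Pharmacokinetics in C57Bl6 mice given the compound iv at 0.3, 1 or 3 mg/kg in 0.9 % saline (10 mL/kg), three animals per dose. Terminal cardiac blood taken under isoflurane at six time points. Plasma analyzed by UHPLC–MS/MS (LLOQ 1 ng/mL). Parameters derived by non-compartmental analysis.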

[3] = Drug metabolism in human liver microsome measured at 40 mins by UPLC/QE-orbitrap-MS method; format: ADME; conditions: microsomes
Summary of the method: (§1)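 Test compound as fumarate salt incubated with human, dog, mouse or rat liver microsomes over 0–60 min. Parent remaining measured by UPLC/QE-orbitrap-MS as relative LC/MS peak area (% of 0 min), n = 1.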

[4] = Drug metabolism in human liver microsome measured at 10 mins by UPLC/QE-orbitrap-MS method; format: ADME; conditions: microsomes; summary of the method: as §1
[5] = Drug metabolism in dog liver microsome measured at 40 mins by UPLC/QE-orbitrap-MS method; format: ADME, Canis lupus familiaris; conditions: microsomes; summary of the method: as §1
[6] = Clearance in C57BL6 mouse at 0.3 to 3 mg/kg, iv; format: ADME, organism-based; conditions: in vivo, dose 0.3-3 mg/kg
Summary of the method: (§2)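 Single iv dose of 0.3, 1 or 3 mg/kg in 0.9 % saline, three animals per dose (C57Bl6 mice, Wistar rats). Terminal cardiac-puncture blood under isoflurane at six time points. Plasma protein-precipitated and assayed by UHPLC–MS/MS (LLOQ 1 ng/mL). Parameters from non-compartmental analysis.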

[7] = Drug metabolism in rat liver microsome measured at 20 mins by UPLC/QE-orbitrap-MS method; format: ADME; conditions: microsomes; summary of the method: as §1
[8] = Drug metabolism in mouse liver microsome measured at 10 mins by UPLC/QE-orbitrap-MS method; format: ADME; conditions: microsomes; summary of the method: as §1
[9] = Drug metabolism in dog liver microsome measured at 10 mins by UPLC/QE-orbitrap-MS method; format: ADME, Canis lupus familiaris; conditions: microsomes; summary of the method: as §1
[10] = MRT in C57BL6 mouse at 0.3 to 3 mg/kg, iv; format: ADME, organism-based; conditions: in vivo, dose 0.3-3 mg/kg; summary of the method: as §2
Cytochrome P450 2C8 = target: T1, Cytochrome P450 2C8 (Homo sapiens, UniProt P10632); assay: Inhibition of CYP2C8 in human liver microsomes using repaglinide as substrate; format: ADME, Microsome
T1 sequence (P10632 whole entry): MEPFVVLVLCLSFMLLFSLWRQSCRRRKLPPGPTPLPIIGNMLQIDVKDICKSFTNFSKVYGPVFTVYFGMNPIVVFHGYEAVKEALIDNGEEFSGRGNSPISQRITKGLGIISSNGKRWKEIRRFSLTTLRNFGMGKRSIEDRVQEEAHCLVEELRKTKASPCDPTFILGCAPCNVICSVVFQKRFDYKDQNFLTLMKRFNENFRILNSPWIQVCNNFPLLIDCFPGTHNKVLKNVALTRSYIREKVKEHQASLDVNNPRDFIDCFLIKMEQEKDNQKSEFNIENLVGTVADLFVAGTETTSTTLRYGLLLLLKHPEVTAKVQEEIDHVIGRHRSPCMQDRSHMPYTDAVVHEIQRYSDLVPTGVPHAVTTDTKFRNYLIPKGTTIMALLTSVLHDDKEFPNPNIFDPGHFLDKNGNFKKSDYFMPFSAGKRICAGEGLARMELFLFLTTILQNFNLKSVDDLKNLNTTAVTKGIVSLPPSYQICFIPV
Summary of the method: (§3)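 Human liver microsomes with a cocktail of CYP-specific probe substrates; metabolite formation monitored for each probe reaction. Test compound (fumarate) at 0.01, 0.1, 1, 10 and 100 μM. Control inhibitors run at a single concentration for each probe reaction. IC50 estimated.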

[11] = Half life in Wistar rat at 0.3 to 3 mg/kg, iv; format: ADME, organism-based; conditions: in vivo, dose 0.3-3 mg/kg; summary of the method: as §2
Cytochrome P450 2A6 = target: T2, Cytochrome P450 2A6 (Homo sapiens, UniProt P11509); assay: Inhibition of CYP2A6 in human liver microsomes using coumarin as substrate; format: ADME, Microsome; summary of the method: as §3
T2 sequence (P11509 whole entry): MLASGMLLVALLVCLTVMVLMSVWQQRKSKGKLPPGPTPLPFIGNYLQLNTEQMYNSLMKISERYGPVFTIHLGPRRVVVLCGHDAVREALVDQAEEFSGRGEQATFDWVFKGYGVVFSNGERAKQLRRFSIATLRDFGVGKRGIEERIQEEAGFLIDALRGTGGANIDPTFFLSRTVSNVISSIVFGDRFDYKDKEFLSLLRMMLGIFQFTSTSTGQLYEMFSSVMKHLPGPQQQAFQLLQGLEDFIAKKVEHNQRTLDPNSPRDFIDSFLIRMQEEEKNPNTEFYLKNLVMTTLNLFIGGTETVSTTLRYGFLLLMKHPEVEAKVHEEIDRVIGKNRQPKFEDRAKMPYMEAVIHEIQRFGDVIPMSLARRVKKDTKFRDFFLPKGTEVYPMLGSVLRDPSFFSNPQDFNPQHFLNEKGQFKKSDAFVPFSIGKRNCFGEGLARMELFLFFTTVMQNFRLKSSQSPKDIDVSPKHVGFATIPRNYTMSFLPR

[12] = Drug metabolism in mouse liver microsome measured at 40 mins by UPLC/QE-orbitrap-MS method; format: ADME; conditions: microsomes; summary of the method: as §1
[13] = Drug metabolism in rat liver microsome measured at 40 mins by UPLC/QE-orbitrap-MS method; format: ADME; conditions: microsomes; summary of the method: as §1
[14] = Drug metabolism in mouse liver microsome measured at 20 mins by UPLC/QE-orbitrap-MS method; format: ADME; conditions: microsomes; summary of the method: as §1
[15] = Drug metabolism in dog liver microsome measured at 60 mins by UPLC/QE-orbitrap-MS method; format: ADME, Canis lupus familiaris; conditions: microsomes, 1 h; summary of the method: as §1
Cytochrome P450 2D6 = Cytochrome P450 2D6 (Homo sapiens, UniProt P10635); assay: Inhibition of CYP2D6 in human liver microsomes using dextromethorphan as substrate; format: ADME, Microsome; summary of the method: as §3
Chain of Cytochrome P450 2D6 (P10635 whole entry): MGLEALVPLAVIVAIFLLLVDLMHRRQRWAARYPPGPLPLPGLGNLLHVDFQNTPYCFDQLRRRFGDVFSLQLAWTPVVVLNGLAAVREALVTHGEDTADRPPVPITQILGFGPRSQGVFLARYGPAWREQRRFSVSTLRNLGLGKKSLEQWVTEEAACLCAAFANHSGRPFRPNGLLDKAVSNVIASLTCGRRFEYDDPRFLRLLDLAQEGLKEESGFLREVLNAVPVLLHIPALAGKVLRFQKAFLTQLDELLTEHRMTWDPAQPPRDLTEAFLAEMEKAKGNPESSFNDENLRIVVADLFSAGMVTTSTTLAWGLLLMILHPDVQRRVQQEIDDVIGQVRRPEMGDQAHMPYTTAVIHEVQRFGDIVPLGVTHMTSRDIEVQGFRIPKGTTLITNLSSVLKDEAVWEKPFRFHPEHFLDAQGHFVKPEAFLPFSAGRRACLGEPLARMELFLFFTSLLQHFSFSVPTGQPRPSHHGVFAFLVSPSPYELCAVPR

[16] = MRT in Wistar rat at 0.3 to 3 mg/kg, iv; format: ADME, organism-based; conditions: in vivo, dose 0.3-3 mg/kg; summary of the method: as §2
[17] = Drug metabolism in human liver microsome measured at 60 mins by UPLC/QE-orbitrap-MS method; format: ADME; conditions: microsomes, 1 h; summary of the method: as §1
[18] = target: 5-hydroxytryptamine receptor 4 (Homo sapiens, UniProt Q13639); assay: Binding affinity to human recombinant 5HT4 receptor assessed as inhibition constant incubated for 60 mins
Chain of 5-hydroxytryptamine receptor 4 (Q13639 whole entry): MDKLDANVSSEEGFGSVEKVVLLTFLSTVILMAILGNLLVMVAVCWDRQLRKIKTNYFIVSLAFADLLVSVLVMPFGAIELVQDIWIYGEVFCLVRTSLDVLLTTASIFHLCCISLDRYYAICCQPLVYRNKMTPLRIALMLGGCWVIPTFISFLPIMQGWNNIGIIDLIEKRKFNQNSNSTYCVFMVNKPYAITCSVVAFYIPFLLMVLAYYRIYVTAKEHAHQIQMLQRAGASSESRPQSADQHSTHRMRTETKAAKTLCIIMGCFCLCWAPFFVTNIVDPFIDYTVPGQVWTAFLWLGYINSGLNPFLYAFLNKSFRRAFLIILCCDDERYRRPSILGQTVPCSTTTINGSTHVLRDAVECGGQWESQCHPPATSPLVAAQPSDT

Cytochrome P450 2B6 = target: T3, Cytochrome P450 2B6 (Homo sapiens, UniProt P20813); assay: Inhibition of CYP2B6 in human liver microsomes using bupropion as substrate; format: ADME, Microsome; summary of the method: as §3
T3 sequence (P20813 whole entry): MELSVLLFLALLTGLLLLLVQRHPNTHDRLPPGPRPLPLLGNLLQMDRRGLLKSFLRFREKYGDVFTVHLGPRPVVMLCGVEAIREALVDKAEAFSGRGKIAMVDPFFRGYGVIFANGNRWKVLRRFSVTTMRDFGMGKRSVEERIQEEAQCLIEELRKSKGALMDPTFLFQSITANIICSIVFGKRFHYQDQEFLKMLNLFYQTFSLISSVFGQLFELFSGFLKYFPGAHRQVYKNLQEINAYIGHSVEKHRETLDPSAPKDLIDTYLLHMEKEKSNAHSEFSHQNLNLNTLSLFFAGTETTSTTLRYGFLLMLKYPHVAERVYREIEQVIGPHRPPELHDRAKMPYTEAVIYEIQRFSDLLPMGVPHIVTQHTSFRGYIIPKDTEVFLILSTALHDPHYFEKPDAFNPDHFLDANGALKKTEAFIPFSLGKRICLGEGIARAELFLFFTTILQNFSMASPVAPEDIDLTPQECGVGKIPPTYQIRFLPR

Structure (SMILES): COc1cc(N)c(F)cc1C(=O)CCC1CCN(CC2CCCCC2)CC1.O=C(O)/C=C/C(=O)O
- Activity [1]: Non-toxic
- Vd [2]: 3.6 L/kg
- Drug metabolism [3]: 63%
- Drug metabolism [4]: 89%
- Drug metabolism [5]: 40%
- clearance [6]: 35.5 mL/min/kg
- Drug metabolism [7]: 10%
- Drug metabolism [8]: 63%
- Drug metabolism [9]: 77%
- MRT [10]: 1.15 h
- IC50 (Cytochrome P450 2C8): > 100 µM
- half-life [11]: 0.769 h
- IC50 (Cytochrome P450 2A6): > 100 µM
- Drug metabolism [12]: 25%
- Drug metabolism [13]: 6%
- Drug metabolism [14]: 44%
- Drug metabolism [15]: 29%
- IC50 (Cytochrome P450 2D6): 0.6 µM
- MRT [16]: 1.15 h
- Drug metabolism [17]: 59%
- Ki [18]: 0.0163 µM
- IC50 (Cytochrome P450 2B6): 95.7 µM
